Source: PubChem BioAssay (several laboratories)
An excerpt weighted towards active compounds, which were near 3.8% of everything screened.
RGS4 inh: RGS4 inhibitors, primary screen, cell-based, HEK293 M3R inducible RGS4, calcium flux | AID 463165, 2010 | hit rate 0.45% among 310,000 | B-score at 10 µM | Regulator of G-protein signaling 4 (Homo sapiens), P49798 | Fluo-4 calcium flux; stronger effect = higher value; triggered by carbachol at its EC20;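 active = B-score, a plate-corrected calcium signal, over three deviations above library mean, with baseline fluorescence within five deviations of library mean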;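 note: RGS4 expression induced by doxycycline in cells with stable M3 receptor; B-score is computed from the integrated fluorescence ratio over baseline after carbachol; higher B-score means a larger calcium signal and so more RGS4 inhibition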
Target sequence (P49798 whole entry, looked up): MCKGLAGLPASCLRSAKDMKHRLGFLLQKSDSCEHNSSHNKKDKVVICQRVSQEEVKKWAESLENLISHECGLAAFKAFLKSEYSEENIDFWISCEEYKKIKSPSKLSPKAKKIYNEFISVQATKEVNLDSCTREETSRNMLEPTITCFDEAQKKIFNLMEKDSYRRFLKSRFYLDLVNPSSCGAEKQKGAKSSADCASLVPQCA
RGS4 pot: RGS4 potentiators or activators, primary screen, cell-based, HEK293 M3R inducible RGS4, calcium flux; carbachol calcium flux Fluo4; stronger effect = lower value; hit rate 0.92% among 310,000; AID 463111, 2010; B-score at 10 µM;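 active = B-score of the integrated calcium signal more than 4 SD below the library mean, with starting fluorescence not abnormally high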;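 note: negative B-score means reduced calcium response which marks RGS4 activation or potentiation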
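Material: M3R-expressing HEK293 line, RGS4 induced by doxycycline | Schedule: Overnight RGS4 induction, 30 min dye load 37 °C, 20 min compound RT | Measured by: Fluo4 fluorescence kinetic imaging of calcium | Read-out: Integrated calcium ratio converted to B score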
Hep lipid drop: inhibitors of hepatocyte lipid droplet formation, primary screen, imaging, high-throughput imaging, BODIPY stain; inhibition, % at 6.5 µM; AML12 mouse hepatocytes, oleate lipid droplets; hit rate 0.4% among 240,000;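 active = lipid droplet intensity inhibited by at least 50%, with more than 500 cells counted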
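System: AML12 hepatocytes (mouse). Probe or stimulus: oleic acid at 100 µM to induce lipid droplet formation. Times: overnight treatment with compound plus oleate. Detection: Image-based BODIPY and DAPI two-channel analysis. Evaluation: percent inhibition of filter-corrected integrated lipid droplet intensity per well.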
MrgX1 agonist: agonists of human MrgX1 receptor, primary screen, HEK293 cells, Fluo-4 calcium flux; Fluo-4 calcium fluorescence, agonist mode; stronger effect = higher value; B-score at 10 µM; hit rate 0.44% among 310,000;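 active = calcium response B-score plate-corrected fluorescence ratio at least 3 library SD, with starting fluorescence B-score inside 5 SD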
Target sequence (Q96LB2 whole entry, looked up): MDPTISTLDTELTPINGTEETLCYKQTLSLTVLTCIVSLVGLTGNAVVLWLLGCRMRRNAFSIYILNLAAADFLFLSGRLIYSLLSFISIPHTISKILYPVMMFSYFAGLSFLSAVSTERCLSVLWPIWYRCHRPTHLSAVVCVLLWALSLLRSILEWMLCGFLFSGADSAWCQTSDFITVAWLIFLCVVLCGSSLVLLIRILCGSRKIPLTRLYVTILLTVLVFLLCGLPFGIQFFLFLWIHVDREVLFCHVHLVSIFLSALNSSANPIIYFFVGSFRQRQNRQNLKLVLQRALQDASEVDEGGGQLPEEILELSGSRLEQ
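System: HEK293 cells stably expressing human MrgX1 receptor; Dosing: test compound in the initial addition of three; Schedule: overnight plating, then 30 min 37 °C plus 30 min room-temperature dye loading; Detection: kinetic calcium dye fluorescence, Fluo-4 NW; Controls: per-plate positive and negative controls for Z′ factor.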
MrgX1 antagonist: antagonists of human MrgX1 receptor, primary screen, HEK293 cells, Fluo-4 calcium flux. Mas-related G-protein coupled receptor member X1 (Homo sapiens), Q96LB2. B-score at 10 µM. hit rate 1.3% among 310,000. BAM8-22 antagonism; stronger effect = lower value;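 active = calcium-response B-score plate-corrected more than 3 library SD below zero, starting fluorescence within 5 deviations, no agonist response on first addition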;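 note: peak minus trough fluorescence over baseline after final BAM8-22 challenge near maximal dose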
MrgX1 PAM: positive allosteric modulators of MrgX1, primary screen, HEK293 cells, Fluo-4 calcium flux. Mas-related G-protein coupled receptor member X1 (Homo sapiens), Q96LB2. FDSS; stronger effect = higher value. B-score at 10 µM. hit rate 0.63% among 310,000;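 active = plate-corrected calcium response at least 3 library SD above typical, normal starting fluorescence, not activating the receptor alone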;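 note: compound read alongside a low EC10 to EC30 dose of BAM8-22 agonist; peak minus trough fluorescence over baseline measured at the second addition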
MrgX1 allo conf: MrgX1 positive allosteric modulators, duplicate retest, confirmation, HEK293 cells, Fluo-4 calcium flux; activation (ratio percentage), % at 10 µM; Fluo-4 calcium fluorescence, FDSS; shares compounds with MrgX1 PAM; AID 602413, 2012; hit rate 13% among 1,200;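 active = ratio at least 3 SD above the weak peptide control, stable starting fluorescence, no direct agonism earlier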;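 note: compound followed by low BAM8-22 agonist challenge near EC20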
HEK293 Ca flux: nonspecific calcium signal in parental HEK293, confirmation, counter-screen for MrgX1 antagonist project, parental HEK293 cells, Fluo-4 calcium flux | shares compounds with MrgX1 antagonist | Fluo-4 calcium fluorescence, FDSS | fluorescence ratio F(max-min)/F0 at 10 µM | hit rate 2% among 4,000 | AID 624111, 2012;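 active = duplicate-averaged calcium fluorescence ratio at least three times the standard deviation of buffer wells, a nonspecific response in parental cells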
HEK293 Ca counter: calcium response in parental HEK293 cells, primary screen, counter-screen for MrgX1 allosteric activator project, cell-based, Fluo-4 calcium flux, duplicate; AID 624114, 2012; fluorescence ratio F(max-min)/F0 at 10 µM; shares compounds with MrgX1 antagonist; Fluo-4 fluorescence ratio; stronger effect = higher value; hit rate 0.4% among 4,000;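 active = calcium fluorescence ratio, averaged over duplicates, at least 3 SD of the buffer-well ratio, meaning a nonspecific response in receptor-free cells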;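 note: untransfected parental HEK293 lacking MrgX1 used as counterscreen for MrgX1 allosteric activators; fluorescence change taken during the second addition on a kinetic imager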
HEK293 Ca cntr2: calcium response in parental HEK293 cells, primary screen, counter-screen for MrgX1 agonist project, cell-based, Fluo-4 calcium flux, duplicate, agonist mode; shares compounds with MrgX1 antagonist; Fluo-4 calcium fluorescence (FDSS); stronger effect = higher value; fluorescence ratio F(max-min)/F0 at 10 µM; hit rate 8.7% among 4,000;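 active = calcium fluorescence ratio at least three times the spread of buffer wells, meaning a non-specific response in parental cells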
Numbers without * were called inactive; i = inactive; . = no result shown.

SMILES	RGS4 inh	RGS4 pot	Hep lipid drop	MrgX1 agonist	MrgX1 antagonist	MrgX1 PAM	MrgX1 allo conf	HEK293 Ca flux	HEK293 Ca counter	HEK293 Ca cntr2
O=S(=O)(NCC1(N2CCOCC2)CCCCC1)c1ccccc1Cl	i	i	.	i	i	i	.	.	.	.
Cc1ccc2c(c1)NC(=O)C(CC(=O)NCCCN1CCCCC1C)O2 (stereo not drawn)	i	i	.	i	i	i	.	.	.	.
O=C(NC(Cc1c[nH]c2ccccc12)C(=O)OCC(=O)c1cccc2ccccc12)c1cccs1 (stereo not drawn)	i	i	14.4	i	i	i	.	.	.	.
Fc1ccc(-c2cc(C(F)(F)F)nc(-n3cccn3)n2)cc1	i	i	24.0	i	i	8.23*	31.8%*	i	i	i
O=C(Nc1ccc(S(=O)(=O)N2CCOCC2)cc1)c1ccccc1F	i	i	.	i	i	i	.	.	.	.
Cc1ccc2c(c1)Sc1c(ccc3ccccc13)N2	i	i	23.3	i	i	i	.	.	.	.
CN(C)S(=O)(=O)c1cccc(NC(=O)c2c[nH]c3ccccc23)c1	i	i	5.9	i	i	9.87*	i	i	i	i
Cc1nc2ccc(S(=O)(=O)NCC(=O)NC(C)c3ccccc3)cc2s1 (stereo not drawn)	i	i	0.7	i	i	i	.	.	.	.
O=C(CCl)N(c1ccccc1)c1c[nH]c2ccccc12	i	i	.	i	i	i	.	.	.	.
COc1ccc(C(=O)NCC(=O)OCC(=O)c2ccc3c(c2)NC(=O)CO3)cc1	i	i	-4.9	i	i	7.56*	i	i	48*	i
CC(C)(C)C(=O)[C@@H]1[C@@H]2C(=O)N(C3CCCCC3)C(=O)[C@@H]2[C@H]2c3ccccc3C=CN12	.	.	-8.9	i	i	7.01*	i	i	i	i
c1ccc(Sc2ncnc3ccccc23)cc1	i	i	11.9	i	i	18*	27.9%*	i	i	i
COc1cccc(/C=C/C(=O)OCC(=O)Nc2ccc(Cl)cn2)c1	i	i	8.9	i	i	i	.	.	.	.
O=C(CNCC1CCCO1)Nc1ccccc1N1CCCCCC1 (stereo not drawn)	i	i	.	i	i	6.91*	i	i	i	i
O=C(c1ccccc1Cl)N(Cc1ccc(Br)cc1)N1C(=O)CCCC1=O	i	i	1.5	i	i	i	.	.	.	.
CCN(CC(=O)Nc1ccc2c(c1)OCCO2)C(=O)/C=C/c1cccc(Br)c1	i	i	.	i	i	i	.	.	.	.
Cc1ccc(NC(=O)CCNS(=O)(=O)c2cccc3nsnc23)cc1	i	i	-50.3	i	i	i	.	.	.	.
O=C(Nc1ccccc1F)Oc1cccc(OC(=O)Nc2ccccc2F)c1	i	i	2.4	i	i	7.53*	i	i	i	i
